# Measurements taken from the RNAGym collection of RNA variant scans (doi:10.1126/science.aae0568).
# Fewer inactive variants are shown than the library holds.
# B1: tRNA (parent)
# chain: GUUCCGUUGGCGUAAUGGUAACGCGUCUCCCUCCUAAGGAGAAGACUGCGGGUUCGAGUCCCGUACGGAACG
# Variants of: B1
# Test: yeast fitness relative to wild type (ratio to wild type); higher = fitter; tRNA-Arg(CCU), competitive growth, 37 C, YPD
# Outline: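 Genotype frequency changes were the basis for Darwinian fitness relative to wild type. The frequencies came from 100-nucleotide paired-end sequencing of gene amplicons from the start population and each end population of pooled yeast strains with tRNA-Arg(CCU) gene variants at the native locus. Competition ran in YPD at 37°C for 24 hours in six replicates, genotypes needed ≥ 100 starting reads, and estimates < 0.5 were set to 0.5.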
row,Variant,yeast fitness
1,U3G C49U G58A G63A,0.584
2,U3G C66U A70U,0.534
3,U3C U19C A40G C46A,0.74
4,U3C U8C C11A C31A G68C,≤ 0.5
5,U3C U35G A57C A70C,≤ 0.5
6,U3C U13C U16A A45G C61A U64C,≤ 0.5
7,U3G C22A C24U U35G A45U,≤ 0.5
8,U3C U8C C11A U32G C61A C62A,≤ 0.5
9,U3G A14U C29U A37G G51A,≤ 0.5
10,U3C U54A C62U,≤ 0.5
11,U3G C4A A40U,0.547
12,U3G G12C A42U G67C,≤ 0.5
13,U3G C5U U32C G41C,≤ 0.5
14,U3C U8C A14G U28G A36U C46U U47C C61U,0.553
15,U3G C4A A40U A57G C62U,≤ 0.5
16,U3C G38C A57U A70G,0.622
17,U3C U19A C22U G23A,≤ 0.5
18,U3G C62A,0.75
19,U3C G12C A37U G51A C62U G63A,≤ 0.5
20,U3G A43U U53C U54A A57C A65C,≤ 0.5
21,U3C U13G A70G,0.698
22,U3G C5U G39A C49U,≤ 0.5
23,U3G A15C C30G C33G A37C,0.795
24,U3G C46U C49U,0.698

row,Variant,yeast fitness
1,U3G C4U A15G C24G C55U,≤ 0.5
2,U3G C30U G48C,0.593
3,U3G A14C A20U,≤ 0.5
4,U3C U19A G52A U59C C66A G67A,≤ 0.5
5,U3G A14C A42U G44C,0.578
6,U3G C5G U19C,≤ 0.5
7,U3C U13C,0.841
8,U3G A21C C46U,0.505
9,U3C U13A A45C G48A,0.604
10,U3C U13A A20C C30G C31A G67C,≤ 0.5
11,U3C G18C C31G U59A G67A,≤ 0.5
12,U3C U8G U28G C31A C61U,≤ 0.5
13,U3C G23C C27G C61G,0.539
14,U3G A15G A21U C24U U35C G38A,≤ 0.5
15,U3G C4A G12A C29A C30G C62A A69C,≤ 0.5
16,U3C G44C,0.908
17,U3C G44A,0.993
18,U3G C24G C49U G58A G63A,≤ 0.5
19,U3G C29A C46U C61G,≤ 0.5
20,U3G C4G G6C C29A A36C G52C U64C,≤ 0.5
21,U3G C4G G6C C29A A36C G52C G56A,≤ 0.5
22,U3C G44C A70C,0.602
23,U3C G23C C27G G39A C66U,≤ 0.5
24,U3C U16A C34A U53C C60U,≤ 0.5

row,Variant,yeast fitness
1,U3G A37C G56A,0.533
2,U3C G12A U28C G48C G63C,≤ 0.5
3,U3G C11U C55G,≤ 0.5
4,U3C U13C U16A C61A U64C,0.582
5,U3C G12A C49U,0.569
6,U3G A20C A65U,0.589
7,U3C U13A A45C G48A U64C,0.57
8,U3G A37U,0.683
9,U3G G6A A14G C55G A65G,≤ 0.5
10,U3C G48C G67C,≤ 0.5
11,U3G A42U C49U,0.613
12,U3G C30U G48C G68C,0.526
13,U3G C31G,0.874
14,U3G C31A,0.747
15,U3C U8C G9A A69U,0.564
16,U3C U13C C24U G52A G68A,≤ 0.5
17,U3G G6A A36U G48C G52C A57U C60G,0.569
18,U3C U47G,0.7
19,U3C U47A,0.907
20,U3C U47C,0.866
21,U3C U13A A14C A42G,≤ 0.5
22,U3G A15G C24G G50A,0.539
23,U3C U8A A43G A57U G63A,≤ 0.5
24,U3C U28A C34U G41C G51A U53A U59C A70U,≤ 0.5

row,Variant,yeast fitness
1,U3C G44C C60G,0.562
2,U3G C24G C49U C55G G58A,≤ 0.5
3,U3G C5A,0.779
4,U3C G50A C61U,0.671
5,U3G A45C A69U,1.08
6,U3G C46A A57U A69U,≤ 0.5
7,U3C U26C G44C U54A A69C,≤ 0.5
8,U3G C4A G9A U64A,≤ 0.5
9,U3C U7A G9C G17C G48A A69U,≤ 0.5
10,U3G A45G,1
11,U3G A45C,0.973
12,U3C U13C U28G U54A C62A,≤ 0.5
13,U3G A36U,0.598
14,U3G A36G,0.977
15,U3C G12C A37U G51A C62U,0.607
16,U3C G56C,0.67
17,U3C G48A U54A,0.534
18,U3C G39A G67U,≤ 0.5
19,U3C G12C A20U C22G G50A C61A,≤ 0.5
20,U3C U13C C24U G52A G56A,≤ 0.5
21,U3G A15G C24G G44A G50A C55U,≤ 0.5
22,U3G C24U C31U G50U A69U,0.56
23,U3G C46G G52C,≤ 0.5
24,U3G A43G U47A C49A,0.535

row,Variant,yeast fitness
1,U3C G25C G41C C46U A65U,≤ 0.5
2,U3G A15G A21G U26C C29G C30U C49U A57U,≤ 0.5
3,U3C G18A U53A U54G A70G,≤ 0.5
4,U3G A14U G48C C49U C61A,≤ 0.5
5,U3G A14U C29U A37G,≤ 0.5
6,U3C U8A A15C C31G C49U A57U,0.609
7,U3C U32C,0.839
8,U3G C5A A20G A70U,≤ 0.5
9,U3G A37C A40G U47C,≤ 0.5
10,U3C G39C G63A,0.533
11,U3G C24A A40C,≤ 0.5
12,U3G A36C A45C G58A G68C A70U,≤ 0.5
13,U3C U54G,0.536
14,U3C U54A,0.676
15,U3C U54C,0.873
16,U3C G12C,0.716
17,U3G C31G A43C G52A,0.595
18,U3C U13G C24U,0.559
19,U3C U32G A37G,≤ 0.5
20,U3G A42C,0.754
21,U3G A42U,0.758
22,U3C U8G U32A C33G C62U,≤ 0.5
23,U3C U28C C33U A45U,0.528
24,U3G A15U U35C,≤ 0.5

row,Variant,yeast fitness
1,U3C U16G A21C G25C A37C A40U,≤ 0.5
2,U3C G18A U53A U54G G63A,≤ 0.5
3,U3C G12A C31G U59A,0.537
4,U3C U59G,0.71
5,U3C U59A,0.846
6,U3C G17U C31A,≤ 0.5
7,U3C U26C A42U,0.939
8,U3G C31U C49U A70C,≤ 0.5
9,U3C U13A A20C C30G C31A U54A C55U,0.521
10,U3C U7A A20G C31U A57C G67C,≤ 0.5
11,U3C U32C G58C,1.04
12,U3G A69U,0.924
13,U3C U28A C55G,≤ 0.5
14,U3C U8G,0.581
15,U3G A43U,1.08
16,U3G C30A C31G,0.669
17,U3G A15U,0.633
18,U3G A15G,0.846
19,U3C U26G G67C,≤ 0.5
20,U3G A15G A21U C24U G38A,0.571
21,U3C G23A C30U C33A G41C A42U,≤ 0.5
22,U3C U19A C46A,0.716
23,U3C U16G U19A A43C A57U A69C,≤ 0.5
24,U3G A20G A45G,0.75

row,Variant,yeast fitness
1,U3C G12A C30U G44A C61U,≤ 0.5
2,U3C U19A G68A,0.698
3,U3G C11A C34G A45C,≤ 0.5
4,U3G G9C A20G C29A G67U,≤ 0.5
5,U3C U7C U19A G23A C29G A45U C60G C61U A69G,≤ 0.5
6,U3C U19C A20G,0.663
7,U3G G12A,0.682
8,U3G A20C A21G,0.798
9,U3C U8C A57C,≤ 0.5
10,U3G A15G G23A,≤ 0.5
11,U3C U19A G58C C62G A70U,≤ 0.5
12,U3G C46U G68C,0.607
13,U3G C22A G25C C33U A69C,0.507
14,U3G C49A G63U G67A,≤ 0.5
15,U3C G23A C34U A40U A42U U64A,≤ 0.5
16,U3C G63A A70U,0.655
17,U3G C5U G23C C34G C55G A70C,≤ 0.5
18,U3C G39C A43G G44C A45U C49G G67C,≤ 0.5
19,U3G C5G U19C U47A C55A G68A,≤ 0.5
20,U3G C5U C31A A65U,≤ 0.5
21,U3C G50A G68C,0.609
22,U3G C27U,0.798
23,U3G C31G U64A C66U G68C,≤ 0.5
